The text below walks through data of ChEMBL document CHEMBL1137687, “Anti-HIV evaluation of benzo[d]isothiazole hydrazones” (Eur J Med Chem, 2009).

SMILES strings stand for the structures.

Series [1] relates to Human immunodeficiency virus 1. The series can be described thus: Antiviral activity against NNRTI-resistant HIV1 3B with reverse transcriptase K103N+Y181C mutation in human MT4 cells assessed as protection against virus-induced cytopathogenicity after 4 days by MTT assay. Type of series: functional, organism-based. The conditions noted are these: Human immunodeficiency virus 1, 3B, MT4, 96 h. Summed up: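 MT-4 cells (RPMI 1640, 10% FCS, 37 °C, 5% CO2), 1×10⁴/well, with compound serial dilutions from 100 mM DMSO stock, infected with K103N+Y181C virus (NIH A17, from IIIB passaged in H9 cells with BI-RG 587; stock 2.1×10⁷ CCID50/mL) at dose giving full cytopathogenicity by day 4. MTT viability; EC50 = 50% protection.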
(Damage to the host cells serves as the signal in cytopathic effect assays.)

Series [2] is described as follows: Cytotoxicity against mock-infected human MT4 cells after 4 days by MTT assay. Type of series: cell-based. Summed up:
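Mock-infected MT-4 cells, 1 × 10⁴ per well in RPMI 1640 with 10% FCS, 37 °C, 5% CO₂. Exposed to serial compound dilutions from a 100 mM DMSO stock diluted in medium, in parallel with the antiviral assay. Viability read by MTT. CC₅₀ taken as concentration reducing viability of mock-infected cells by 50%.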

Series [3] deals with Human immunodeficiency virus 1. The series can be described thus: Antiviral activity against NNRTI-resistant HIV1 3B with reverse transcriptase K103R+V179D+P225H mutation in human MT4 cells assessed as protection against virus-induced cytopathogenicity after 4 days by MTT assay. The following applies: Human immunodeficiency virus 1, 3B, MT4, 96 h. Type of series: functional, organism-based. A digest of the protocol:
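K103R+V179D+P225H (EFV^R) virus, from IIIB passaged in MT-4 cells under efavirenz; stock 4.0×10⁷ CCID50/mL. Added to 1×10⁴ MT-4 cells/well (RPMI 1640, 10% FCS, 37 °C, 5% CO2) with compound dilutions from 100 mM DMSO stock, amount causing complete cytopathogenicity at day 4. Viability by MTT; EC50 = concentration giving 50% protection.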

In series [4] the test system is Human immunodeficiency virus 1. In words: Antiviral activity against NNRTI-resistant HIV1 with reverse transcriptase Y181C mutation in human MT4 cells assessed as protection against virus-induced cytopathogenicity after 4 days by MTT assay. The class given is functional, organism-based. The conditions noted are these: Human immunodeficiency virus 1, MT4, 96 h. A digest of the protocol:
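Y181C virus (NIH N119) came from an AZT-sensitive clinical isolate passaged in CEM then MT-4 cells with nevirapine; stock 1.2×10⁸ CCID50/mL. It infected 1×10⁴ MT-4 cells/well (RPMI 1640, 10% FCS, 37 °C, 5% CO2) with compound dilutions from 100 mM DMSO stock, at a dose giving full cytopathogenicity by day 4. Readout MTT; EC50 = 50% protection.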

In series [5] the test system is Human immunodeficiency virus 1. The series can be described thus: Antiviral activity against wild type HIV1 3B assessed as protection as protection against virus-induced cytopathogenicity after 4 days by MTT assay. The class given is functional. The conditions noted are these: Human immunodeficiency virus 1, 3B, 96 h. Summed up: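 HIV-1 IIIB from supernatants of persistently infected H9/IIIB cells. MT-4 cells, 1 × 10⁴ per well in RPMI 1640 with 10% FCS, exposed to serial compound dilutions (100 mM DMSO stock diluted in medium). Virus inoculum sized in CCID₅₀ to give complete cytopathogenicity by day 4. Incubated at 37 °C, then viability read by MTT. EC₅₀ taken as concentration giving 50% protection from virus-induced cytopathogenicity.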

`Cc1ccc2sn(/N=C/c3ccc4c(c3)OCO4)c(=O)c2c1`: the EC50 in series [1] is 47 µM; in series [3] it was 20 µM; in series [4] it was 33 µM; in series [5], 33 µM. This compound also gave a half-maximal cytotoxic concentration (CC50) at 96 h in series [2] above 100 µM.
For the compound `COc1ccc(/C=N/n2sc3ccc(C)cc3c2=O)cc1`, the EC50 in series [1], in series [3], in series [4] and in series [5] was above 55 µM throughout. In series [2], this compound showed a CC50 at 96 h of 55 µM.
Turning to `Cc1ccc2sn(/N=C/c3cccc(O)c3)c(=O)c2c1`, the EC50 in series [1] is above 16 µM; in series [3] it was 8.4 µM; in series [4], above 16 µM; in series [5], above 16 µM. This compound also showed a CC50 at 96 h in series [2] of 16 µM.
On to `Cc1ccc2sn(/N=C/c3ccc(O)c(O)c3)c(=O)c2c1`, for which the EC50 in series [1], in series [3], in series [4] and in series [5] was above 49 µM in each case. The CC50 at 96 h in series [2] was 49 µM.
On to `COc1cc(/C=N/n2sc3ccc(C)cc3c2=O)ccc1O`, for which the EC50 in series [1], in series [3], in series [4] and in series [5] was above 16 µM each time. Moreover, the CC50 at 96 h in series [2] is 16 µM.
Regarding `Cc1ccc2sn(/N=C/c3ccco3)c(=O)c2c1`, the EC50 in series [1], in series [3], in series [4] and in series [5] was above 18 µM throughout. The CC50 at 96 h in series [2] amounted to 18 µM.
Consider `Cc1ccc2sn(/N=C/C=C/c3ccccc3)c(=O)c2c1`, for which the EC50 in series [1], in series [3], in series [4] and in series [5] was above 19 µM each time. Moreover, it took 19 µM to reach half-maximal cytotoxicity in series [2] (CC50 at 96 h).
For the compound `CCCCCCCCCCC/C=N/n1sc2ccc(C)cc2c1=O`, the EC50 in series [1], in series [3], in series [4] and in series [5] was above 19 µM in each case. The compound also came in with a CC50 at 96 h in series [2] of 19 µM.
With `Cc1ccc2sn(/N=C/c3ccc(O)cc3)c(=O)c2c1`, the concentration giving a half-maximal response (EC50) in series [1] was above 23 µM; in series [3] it was at least 23 µM; in series [4] it was above 23 µM; in series [5], above 23 µM. This compound came in with a 50% cytotoxic concentration (CC50) at 96 h in series [2] of 23 µM.

As usually defined, the EC50 is the midpoint of the concentration-response curve. By CC50 is commonly meant the concentration giving 50% cytotoxicity. Read a high CC50 as better tolerance by the cells.
